Data set [1] is described as follows: folding enthalpy; higher = less favourable; fluorescence melt of hairpins on a sequencing array, two-state fit. The settings on record: sodium 0.088 M. In short, it runs like this:
(§1)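 Cy3 signals were normalised both to pre-quench Cy3 and to control constructs. They came from library hairpins carrying annealed Cy3 and quencher oligos on a sequenced MiSeq flow cell, imaged in 50 mM Na-HEPES pH 8.0, 25 mM NaCl, in 2.5 °C steps up to 60 °C. Bootstrapped two-state fits gave melting temperature and folding enthalpy, and four replicates were combined by inverse variance. Fitted temperatures were then raised by 9.35 °C to match UV melts.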

Data set [2] can be described thus: melting temperature; fluorescence melt of hairpins on a sequencing array, two-state fit, raised by 9.35 °C to match UV melts. Particulars: sodium 0.088 M. In short, it runs like this:
as §1

In the case of GTTGTTGGAAACAGCAAC ((((.((....)).)))), in data set [1], the folding enthalpy was -16.7 kcal/mol. In addition, the Tm in data set [2] stood at 45.3 °C.
The like results for GTTGTTGGAAACGACAAC (((((.(....).))))) were, in that order, -8.7 kcal/mol and 48.4 °C.
GTTGTTTCGAAAGAAAAC (((..(((....)))))): the folding enthalpy in data set [1] is -32.9 kcal/mol. In data set [2], the Tm is 41.8 °C.
As for GTTTAACGAAAGTTAAC (((.(((....)))))), the folding enthalpy in data set [1] is -14.6 kcal/mol. Moreover, in data set [2], the Tm came to 37.1 °C.
For GTTTACCGAAAGGTGAAC (((.(((....))).))), the folding enthalpy in data set [1] is -33 kcal/mol. The Tm in data set [2] stood at 51.4 °C.
Take GTTTACGAAAGTAAAAAC ((((((....)))..))): the folding enthalpy in data set [1] was -12 kcal/mol. Besides, the Tm in data set [2] came to 29.5 °C.
For the sequence GTTTACGAAAGTAAAAC ((((((....))).))), in data set [1], the folding enthalpy is -16.8 kcal/mol. Further, the Tm in data set [2] was 38.4 °C.
As for GTTTACGAAAGTATAAC ((((((....))).))), the folding enthalpy in data set [1] was -12.8 kcal/mol. For the same sequence, the Tm in data set [2] stood at 32.4 °C.
The like results for GTTTAGCCGAAAGGCAAC (((..(((....)))))) were, in that order, -8.63 kcal/mol and 33.7 °C.
In the case of GTTTAGCGAAAGCTCAAC (((.(((....))).))), the folding enthalpy in data set [1] is -20.6 kcal/mol. The Tm in data set [2] was 41.7 °C.
Take GTTTAGGCGAAAGCCAAC (((..(((....)))))): the folding enthalpy in data set [1] was -10.1 kcal/mol. The Tm in data set [2] came out at 33.3 °C.
GTTTATGGAAACATGAAC (((.(((....))).))): the folding enthalpy in data set [1] was -31.3 kcal/mol. Besides, the Tm in data set [2] is 35.7 °C.
For the sequence GTTTCCACGAAAGTGAAC (((..(((....)))))), the folding enthalpy in data set [1] is -8.62 kcal/mol. Besides, in data set [2], the Tm was found to be 27.2 °C.
In the case of GTTTCCGCGAAAGCGAAC (((..(((....)))))), the folding enthalpy in data set [1] is -9.18 kcal/mol. For the same sequence, in data set [2], the Tm turned out to be 23.6 °C.
Take GTTTCCGGAAACGGAAAC (((((((....))))))): in data set [1], the folding enthalpy was -46.4 kcal/mol. In data set [2], the Tm was determined as 64.6 °C.
As to GTTTCGCGAAAGCGTAAC (((.(((....))).))), in data set [1], the folding enthalpy was -21.9 kcal/mol. The Tm in data set [2] came out at 48.6 °C.
As for GTTTCGGAAACGAAAC ((((((....)))))), in data set [1], the folding enthalpy is -35.9 kcal/mol. Moreover, the Tm in data set [2] came to 56.9 °C.
For GTTTCTGGAAACAGGAAC (((.(((....))).))), in data set [1], the folding enthalpy is -30.4 kcal/mol. The Tm in data set [2] was determined as 43.6 °C.
On to GTTTGACCGAAAGGTAAC (((..(((....)))))), for which the folding enthalpy in data set [1] is -11.6 kcal/mol. Besides, the Tm in data set [2] came to 32.4 °C.
Consider GTTTGAGAAATCAAAC ((((((....)))))), for which the folding enthalpy in data set [1] was -27.6 kcal/mol. For the same sequence, the Tm in data set [2] was found to be 47 °C.
For the sequence GTTTGAGGAAACTCAAGC (.(((((....))))).), the folding enthalpy in data set [1] is -25.1 kcal/mol. Besides, the Tm in data set [2] was determined as 40.5 °C.
The like results for GTTTGAGGAAACTCGAAC (((.(((....))).))) were, in that order, -31.7 kcal/mol and 45.6 °C.
As to GTTTGCCGAAAGGCAAC (((.(((....)))))), the folding enthalpy in data set [1] was -10.7 kcal/mol. Moreover, in data set [2], the Tm amounted to 50.4 °C.
The like results for GTTTGCCGAAAGGCGAAC (((.(((....))).))) were, in that order, -28.3 kcal/mol and 61.9 °C.
As for GTTTGCGAAAGCAACAAC ((((((....)))..))), the folding enthalpy in data set [1] is -9.1 kcal/mol. Also, the Tm in data set [2] is 33.7 °C.
Turning to GTTTGCGAAAGCACAAAC ((((((....)))..))), the folding enthalpy in data set [1] is -12.3 kcal/mol. Also, the Tm in data set [2] was found to be 31.6 °C.
On to GTTTGCGAAAGCATGAAC ((((((....)))..))), for which the folding enthalpy in data set [1] is -8.14 kcal/mol. In data set [2], the Tm worked out at 26.4 °C.
Regarding GTTTGGCGAAAGCCAAC (((.(((....)))))), the folding enthalpy in data set [1] was -11.1 kcal/mol. Further, the Tm in data set [2] worked out at 48.7 °C.
The like results for GTTTGGCGAAAGCCTAAC (((.(((....))).))) were, in that order, -21.8 kcal/mol and 51 °C.
Regarding GTTTGGGCGAAAGCCAAC (((..(((....)))))), in data set [1], the folding enthalpy is -10.8 kcal/mol. In addition, the Tm in data set [2] came out at 36.1 °C.
With GTTTGTCGAAAGACAAC (((.(((....)))))), the folding enthalpy in data set [1] is -14.3 kcal/mol. The Tm in data set [2] turned out to be 47.5 °C.
The like results for GTTTGTCGAAAGACCAAC (((.(((....))).))) were, in that order, -26.1 kcal/mol and 37.9 °C.
On to GTTTGTCGAAAGACTAAC (((.(((....))).))), for which the folding enthalpy in data set [1] is -23.9 kcal/mol. Further, the Tm in data set [2] was 45.8 °C.
For GTTTGTGGAAACGTAAAC ((((..(....)..)))), in data set [1], the folding enthalpy is -13.6 kcal/mol. In data set [2], the Tm was determined as 29.1 °C.
The like results for GTTTTACGAAAGTACAAC (((.(((....))).))) were, in that order, -25.8 kcal/mol and 35.5 °C.
The like results for GTTTTAGGAAACTAAAAC (((((((....))))))) were, in that order, -41.9 kcal/mol and 48.4 °C.
As to GTTTTAGGAAACTAGAAC (((.(((....))).))), the folding enthalpy in data set [1] is -11.5 kcal/mol. The Tm in data set [2] was 27.9 °C.

The values above are taken from the array DNA melting data of Ke et al. (doi:10.1101/2024.01.08.574731).
